# Measurements published in ChEMBL document CHEMBL5058577, “EUbOPEN Chemogenomics Library 2 (Multiplex)” (2022).
# System: U2OS
# Test: Multiplex assay against U2OS
# Format: toxicity, cell-based
# Details: human
# How it was run: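 Values for tubulin, mitochondrial-mass and membrane-permeability phenotypes are per cents of cells with healthy nuclei. These cells were identified by CellPathfinder machine-learning gating of live cells that had been stained at seeding with Hoechst33342, BioTracker Green Microtubule Cytoskeleton Dye, MitoTracker Red and Annexin V Alexa Fluor 680 and imaged on a CQ1 microscope at 37°C and 5% CO2 after compound addition. The gating first set Hoechst high-intensity objects apart from normal cells, then split normal cells into healthy, pyknosed or fragmented nuclei, and pyknosed cells into mitotic or apoptotic.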
# [1] = 12 h, 1 µM, compound concentration 1 uM, replicate 1
# [2] = 12 h, 1 µM, compound concentration 1 uM, replicate 2
# [3] = 12 h, 10 µM, compound concentration 10 uM, replicate 1
# [4] = 12 h, 10 µM, compound concentration 10 uM, replicate 2
# [5] = 24 h, 1 µM, compound concentration 1 uM, replicate 1
# [6] = 24 h, 1 µM, compound concentration 1 uM, replicate 2
# [7] = 24 h, 10 µM, compound concentration 10 uM, replicate 1
# [8] = 24 h, 10 µM, compound concentration 10 uM, replicate 2
# [9] = 48 h, 1 µM, compound concentration 1 uM, replicate 1
# [10] = 48 h, 1 µM, compound concentration 1 uM, replicate 2
# [11] = 48 h, 10 µM, compound concentration 10 uM, replicate 1
# [12] = 48 h, 10 µM, compound concentration 10 uM, replicate 2
structure (smiles),measurement,setting,value
CC1(COc2ccc3c(c2)ncn3-c2ccc3cccc(N4CCC(N)CC4)c3n2)COC1 [CRENOLANIB],Population Apoptotic (%),[1],58%
same,Population Fragmented Nuclei (%),[1],36%
same,Population Healthy Nuclei (%),[1],50%
same,Population Hoechst High Intensity Objects (%),[1],9%
same,Population Membrane Permeable-Phenotype (%),[1],87%
same,Population Mitochondria Different-Phenotype (%),[1],51%
same,Population Mitotic Cells (%),[1],41%
same,Population Normal (%),[1],90%
same,Population Pyknosed Nuclei (%),[1],13%
same,Population Tubulin-Different-Phenotype (%),[1],92%
same,Total Cell Count,[1],143
same,Population Apoptotic (%),[2],25%
same,Population Fragmented Nuclei (%),[2],28%
same,Population Healthy Nuclei (%),[2],60%
same,Population Hoechst High Intensity Objects (%),[2],13%
same,Population Membrane Permeable-Phenotype (%),[2],82%
same,Population Mitochondria Different-Phenotype (%),[2],73%
same,Population Mitotic Cells (%),[2],75%
same,Population Normal (%),[2],86%
same,Population Pyknosed Nuclei (%),[2],10%
same,Population Tubulin-Different-Phenotype (%),[2],88%
same,Total Cell Count,[2],86
same,Population Apoptotic (%),[3],81%
same,Population Fragmented Nuclei (%),[3],43%
same,Population Healthy Nuclei (%),[3],11%
same,Population Hoechst High Intensity Objects (%),[3],21%
same,Population Membrane Permeable-Phenotype (%),[3],76%
same,Population Mitochondria Different-Phenotype (%),[3],80%
same,Population Mitotic Cells (%),[3],18%
same,Population Normal (%),[3],78%
same,Population Pyknosed Nuclei (%),[3],44%
same,Population Tubulin-Different-Phenotype (%),[3],88%
same,Total Cell Count,[3],274
same,Population Apoptotic (%),[4],92%
same,Population Fragmented Nuclei (%),[4],37%
same,Population Healthy Nuclei (%),[4],21%
same,Population Hoechst High Intensity Objects (%),[4],24%
same,Population Membrane Permeable-Phenotype (%),[4],47%
same,Population Mitochondria Different-Phenotype (%),[4],76%
same,Population Mitotic Cells (%),[4],7%
same,Population Normal (%),[4],75%
same,Population Pyknosed Nuclei (%),[4],41%
same,Population Tubulin-Different-Phenotype (%),[4],85%
same,Population Apoptotic (%),[5],71%
same,Population Fragmented Nuclei (%),[5],39%
same,Population Healthy Nuclei (%),[5],45%
same,Population Hoechst High Intensity Objects (%),[5],9%
same,Population Membrane Permeable-Phenotype (%),[5],71%
same,Population Mitochondria Different-Phenotype (%),[5],62%
same,Population Mitotic Cells (%),[5],28%
same,Population Normal (%),[5],90%
same,Population Pyknosed Nuclei (%),[5],14%
same,Population Tubulin-Different-Phenotype (%),[5],87%
same,Total Cell Count,[5],156
same,Population Apoptotic (%),[6],54%
same,Population Fragmented Nuclei (%),[6],25%
same,Population Healthy Nuclei (%),[6],62%
same,Population Hoechst High Intensity Objects (%),[6],10%
same,Population Membrane Permeable-Phenotype (%),[6],67%
same,Population Mitochondria Different-Phenotype (%),[6],67%
same,Population Mitotic Cells (%),[6],45%
same,Population Normal (%),[6],89%
same,Population Pyknosed Nuclei (%),[6],12%
same,Population Tubulin-Different-Phenotype (%),[6],72%
same,Total Cell Count,[6],98
same,Population Apoptotic (%),[7],93%
same,Population Fragmented Nuclei (%),[7],46%
same,Population Healthy Nuclei (%),[7],8%
same,Population Hoechst High Intensity Objects (%),[7],37%
same,Population Membrane Permeable-Phenotype (%),[7],42%
same,Population Mitochondria Different-Phenotype (%),[7],50%
same,Population Mitotic Cells (%),[7],6%
same,Population Normal (%),[7],62%
same,Population Pyknosed Nuclei (%),[7],45%
same,Population Tubulin-Different-Phenotype (%),[7],50%
same,Total Cell Count,[7],254
same,Population Apoptotic (%),[8],100%
same,Population Fragmented Nuclei (%),[8],53%
same,Population Healthy Nuclei (%),[8],11%
same,Population Hoechst High Intensity Objects (%),[8],36%
same,Population Membrane Permeable-Phenotype (%),[8],44%
same,Population Mitochondria Different-Phenotype (%),[8],77%
same,Population Mitotic Cells (%),[8],0%
same,Population Normal (%),[8],63%
same,Population Pyknosed Nuclei (%),[8],34%
same,Population Tubulin-Different-Phenotype (%),[8],77%
same,Population Apoptotic (%),[9],88%
same,Population Fragmented Nuclei (%),[9],41%
same,Population Healthy Nuclei (%),[9],43%
same,Population Hoechst High Intensity Objects (%),[9],8%
same,Population Membrane Permeable-Phenotype (%),[9],35%
same,Population Mitochondria Different-Phenotype (%),[9],40%
same,Population Mitotic Cells (%),[9],12%
same,Population Normal (%),[9],91%
same,Population Pyknosed Nuclei (%),[9],14%
same,Population Tubulin-Different-Phenotype (%),[9],44%
same,Total Cell Count,[9],186
same,Population Apoptotic (%),[10],62%
same,Population Fragmented Nuclei (%),[10],37%
same,Population Healthy Nuclei (%),[10],48%
same,Population Hoechst High Intensity Objects (%),[10],4%
same,Population Membrane Permeable-Phenotype (%),[10],53%
same,Population Mitochondria Different-Phenotype (%),[10],37%
same,Population Mitotic Cells (%),[10],37%
same,Population Normal (%),[10],95%
same,Population Pyknosed Nuclei (%),[10],13%
same,Population Tubulin-Different-Phenotype (%),[10],51%
same,Population Apoptotic (%),[11],100%
same,Population Fragmented Nuclei (%),[11],51%
same,Population Healthy Nuclei (%),[11],11%
same,Population Hoechst High Intensity Objects (%),[11],42%
same,Population Membrane Permeable-Phenotype (%),[11],43%
same,Population Mitochondria Different-Phenotype (%),[11],37%
same,Population Mitotic Cells (%),[11],0%
same,Population Normal (%),[11],58%
same,Population Pyknosed Nuclei (%),[11],37%
same,Population Tubulin-Different-Phenotype (%),[11],56%
same,Total Cell Count,[11],250
same,Population Fragmented Nuclei (%),[12],57%
same,Population Healthy Nuclei (%),[12],13%
same,Population Hoechst High Intensity Objects (%),[12],29%
same,Population Membrane Permeable-Phenotype (%),[12],50%
same,Population Mitochondria Different-Phenotype (%),[12],35%
same,Population Normal (%),[12],70%
same,Population Pyknosed Nuclei (%),[12],28%
same,Population Tubulin-Different-Phenotype (%),[12],28%
same,Total Cell Count,[12],144
